Here are results for one compound from ChEMBL document CHEMBL3867440, “Hernandezine, a Bisbenzylisoquinoline Alkaloid with Selective Inhibitory Activity against Multidrug-Resistance-Linked ATP-Binding Cassette Drug Transporter ABCB1” (J Nat Prod, 2016).

pIC50: −log10 of the molar value.

The target in data set [1] is T1, ATP-dependent translocase ABCB1 (Homo sapiens, UniProt P08183). Nature of the data set: Inhibition of ABCB1 in human KBV1 cells assessed as potentiation of vincristine-induced cytotoxicity by measuring vincristine resistance ratio at 100 nM after 72 hrs by MTT assay relative to parental KB-3-1 cells (reference value: 356). It is filed as cell-based. The note with it: kbv1, 72 h, 0.1 µM. The procedure, abridged: (§1)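 Cells were kept in drug-free DMEM with 10% FCS for 7 days before assay, then plated at 5000 cells/well for 24 h. Drug at various concentrations was added with a nontoxic fixed level of modulator for 72 h, and the read-out was MTT. IC50 came from fitted curves (≥3 experiments). RR = IC50 of the resistant line / IC50 of the parental line.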
T1 sequence (P08183 whole entry): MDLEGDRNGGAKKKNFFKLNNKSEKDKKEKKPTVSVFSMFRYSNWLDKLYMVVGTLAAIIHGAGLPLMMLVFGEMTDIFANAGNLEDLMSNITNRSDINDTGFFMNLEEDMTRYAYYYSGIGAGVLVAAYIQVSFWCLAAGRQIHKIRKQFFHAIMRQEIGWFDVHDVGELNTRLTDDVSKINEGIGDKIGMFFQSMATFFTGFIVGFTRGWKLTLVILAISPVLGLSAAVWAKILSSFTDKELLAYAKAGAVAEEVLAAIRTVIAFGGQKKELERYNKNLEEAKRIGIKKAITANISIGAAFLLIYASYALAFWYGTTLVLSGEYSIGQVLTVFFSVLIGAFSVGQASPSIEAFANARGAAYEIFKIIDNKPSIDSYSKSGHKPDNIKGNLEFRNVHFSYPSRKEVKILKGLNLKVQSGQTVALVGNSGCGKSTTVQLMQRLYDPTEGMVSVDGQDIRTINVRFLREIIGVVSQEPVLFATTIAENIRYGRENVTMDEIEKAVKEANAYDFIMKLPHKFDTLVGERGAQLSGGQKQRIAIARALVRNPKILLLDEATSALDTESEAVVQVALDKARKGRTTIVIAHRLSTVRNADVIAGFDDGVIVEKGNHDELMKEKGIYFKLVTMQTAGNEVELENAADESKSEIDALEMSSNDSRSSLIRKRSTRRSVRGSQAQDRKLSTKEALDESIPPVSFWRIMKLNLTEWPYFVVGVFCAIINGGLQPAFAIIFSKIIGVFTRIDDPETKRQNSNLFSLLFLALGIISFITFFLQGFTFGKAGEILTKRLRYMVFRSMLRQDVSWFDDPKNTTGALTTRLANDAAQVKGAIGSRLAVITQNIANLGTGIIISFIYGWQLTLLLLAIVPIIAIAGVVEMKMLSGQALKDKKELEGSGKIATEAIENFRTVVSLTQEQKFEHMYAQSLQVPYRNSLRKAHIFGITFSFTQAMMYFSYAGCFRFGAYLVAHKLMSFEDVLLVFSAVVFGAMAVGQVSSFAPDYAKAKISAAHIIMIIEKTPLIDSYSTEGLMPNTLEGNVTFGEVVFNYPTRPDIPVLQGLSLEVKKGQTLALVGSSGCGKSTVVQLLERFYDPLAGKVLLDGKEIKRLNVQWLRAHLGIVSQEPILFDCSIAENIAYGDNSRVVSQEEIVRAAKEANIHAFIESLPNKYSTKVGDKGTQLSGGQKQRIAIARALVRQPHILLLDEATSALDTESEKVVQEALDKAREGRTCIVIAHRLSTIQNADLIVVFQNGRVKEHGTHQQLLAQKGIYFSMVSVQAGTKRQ
In general terms: Tetrazolium dyes change colour on reduction, which living cells bring about.

Data set [2] relates to KB-V1. Nature of the data set: Induction of apoptosis in human KBV1 cells assessed as early apoptotic cells at 1 uM after 48 hrs by Annexin V-FITC/propidium iodide staining based FACS analysis (reference value: 5.3%). It is filed as functional. In general terms: A flow cytometer gives signals particle by particle.
For data set [3], the system named is KB 3-1. Put plainly: Induction of apoptosis in human KB-3-1 cells assessed as late apoptotic cells at 1 uM after 48 hrs by Annexin V-FITC/propidium iodide staining based FACS analysis (reference value: 5.8%). It is filed as functional.
Data set [4] deals with KB 3-1. Nature of the data set: Induction of apoptosis in human KB-3-1 cells assessed as early apoptotic cells at 1 uM after 48 hrs by Annexin V-FITC/propidium iodide staining based FACS analysis (reference value: 5.1%). It is filed as functional.
For data set [5], the target named is T1, ATP-dependent translocase ABCB1. Put plainly: Inhibition of ABCB1 in human KBV1 cells assessed as potentiation of colchicine-induced cytotoxicity by measuring colchicine resistance ratio at 50 nM after 72 hrs by MTT assay relative to parental KB-3-1 cells (reference value: 55). It is filed as cell-based. The note with it: kbv1, 72 h, 0.05 µM. Summed up:
as §1

For data set [6], the system named is KB 3-1. Put plainly: Potentiation of colchicine-induced apoptosis in human KB-3-1 cells assessed as late apoptotic cells at 1 uM after 48 hrs by Annexin V-FITC/propidium iodide staining based FACS analysis (reference value: 25.7%). The class given is functional.
For data set [7], the target named is T1, ATP-dependent translocase ABCB1. Put plainly: Inhibition of ABCB1 in human KBV1 cells assessed as potentiation of colchicine-induced cytotoxicity by measuring colchicine resistance ratio at 500 nM after 72 hrs by MTT assay relative to parental KB-3-1 cells (reference value: 55). The note with it: kbv1, 72 h, 0.5 µM. It is filed as cell-based. Summed up: as §1

Data set [8] shares this target. Nature of the data set: Inhibition of ABCB1 in human NCI-ADR-RES cells assessed as reduction of calcein efflux at 1 uM by -based FACS analysis. It is filed as cell-based. Summed up:
(§2)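 Trypsinized cells were resuspended in IMDM with 5% FCS. Calcein-AM was added to 3 × 10^5 cells in 4 mL IMDM, with or without 1 μM test compound or 3 μM tariquidar. Intracellular calcein fluorescence was read immediately by flow cytometry, with the drug-sensitive parental line run in parallel.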

Data set [9] has the same target. Nature of the data set: Inhibition of ABCB1 in human KBV1 cells assessed as potentiation of vincristine-induced cytotoxicity by measuring vincristine resistance ratio at 500 nM after 72 hrs by MTT assay relative to parental KB-3-1 cells (reference value: 356). The class given is cell-based. The note with it: kbv1, 72 h, 0.5 µM. Summed up: as §1
The target in data set [10] is Multidrug resistance-associated protein 1 (Homo sapiens, UniProt P33527). Nature of the data set: Inhibition of human ABCC1 transfected in HEK293 cells assessed as potentiation of etoposide-induced cytotoxicity by measuring etoposide resistance ratio at 500 nM after 72 hrs by CCK8 assay relative to parental HEK293 cells (reference value: 350). It is filed as cell-based. Particulars: hek293, 72 h, 0.5 µM; call rule not given here.
Sequence of Multidrug resistance-associated protein 1 (P33527 whole entry): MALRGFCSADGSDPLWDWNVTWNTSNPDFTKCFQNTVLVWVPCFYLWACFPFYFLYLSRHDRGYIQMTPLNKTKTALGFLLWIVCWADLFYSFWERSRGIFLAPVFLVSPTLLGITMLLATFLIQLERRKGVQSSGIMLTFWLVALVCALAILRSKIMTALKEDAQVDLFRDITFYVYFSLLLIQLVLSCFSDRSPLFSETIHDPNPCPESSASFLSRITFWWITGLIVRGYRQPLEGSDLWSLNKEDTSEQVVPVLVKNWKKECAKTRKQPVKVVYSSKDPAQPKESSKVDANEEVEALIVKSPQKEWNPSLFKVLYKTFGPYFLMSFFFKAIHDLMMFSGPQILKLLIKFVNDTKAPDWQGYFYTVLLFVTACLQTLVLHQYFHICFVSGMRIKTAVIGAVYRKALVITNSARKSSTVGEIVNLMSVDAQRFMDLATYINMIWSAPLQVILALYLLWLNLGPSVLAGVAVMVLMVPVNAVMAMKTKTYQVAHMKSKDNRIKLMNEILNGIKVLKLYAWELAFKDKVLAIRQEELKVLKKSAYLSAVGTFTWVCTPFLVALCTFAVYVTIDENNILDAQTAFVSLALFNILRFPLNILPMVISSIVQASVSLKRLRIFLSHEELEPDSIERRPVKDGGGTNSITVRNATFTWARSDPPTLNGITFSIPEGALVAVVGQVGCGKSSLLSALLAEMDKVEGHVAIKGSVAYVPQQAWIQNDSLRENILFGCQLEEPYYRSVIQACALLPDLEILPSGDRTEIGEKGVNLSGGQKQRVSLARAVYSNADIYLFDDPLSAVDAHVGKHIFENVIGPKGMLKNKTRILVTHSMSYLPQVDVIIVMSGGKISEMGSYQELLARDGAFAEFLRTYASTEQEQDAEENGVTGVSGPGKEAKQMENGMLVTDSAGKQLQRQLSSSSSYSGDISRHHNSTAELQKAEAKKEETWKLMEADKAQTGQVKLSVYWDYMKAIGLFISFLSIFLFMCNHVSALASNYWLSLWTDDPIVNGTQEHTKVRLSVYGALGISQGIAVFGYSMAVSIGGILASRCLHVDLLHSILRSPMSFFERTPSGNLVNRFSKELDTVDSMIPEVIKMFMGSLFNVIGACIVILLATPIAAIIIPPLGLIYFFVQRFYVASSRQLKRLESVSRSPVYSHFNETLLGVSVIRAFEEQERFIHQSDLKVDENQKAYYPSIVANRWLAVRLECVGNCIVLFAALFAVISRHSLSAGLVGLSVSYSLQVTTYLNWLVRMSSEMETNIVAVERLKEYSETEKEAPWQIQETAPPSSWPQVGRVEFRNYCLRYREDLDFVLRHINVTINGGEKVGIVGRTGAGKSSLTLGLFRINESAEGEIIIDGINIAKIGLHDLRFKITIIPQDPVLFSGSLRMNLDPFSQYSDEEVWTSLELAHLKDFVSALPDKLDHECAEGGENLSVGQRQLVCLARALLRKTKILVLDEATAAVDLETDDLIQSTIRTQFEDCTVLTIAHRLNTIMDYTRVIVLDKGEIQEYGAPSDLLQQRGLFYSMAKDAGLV

In data set [11] the target is T1, ATP-dependent translocase ABCB1. Nature of the data set: Inhibition of ABCB1 in human NCI-ADR-RES cells assessed as potentiation of vincristine-induced cytotoxicity by measuring vincristine resistance ratio at 100 nM after 72 hrs by MTT assay relative to parental OVCAR8 cells (reference value: 435). The class given is cell-based. Particulars: ovcar-8, 72 h, 0.1 µM. The procedure, abridged: as §1

Data set [12] has the same target. Nature of the data set: Inhibition of ABCB1 in human KBV1 cells assessed as reduction in Calcein-AM dye efflux 1 uM by FACS analysis. The note with it: kbv1, 1 µM. It is filed as cell-based. The procedure, abridged:
as §2

In data set [13] the test system is KB-V1. Nature of the data set: Induction of apoptosis in human KBV1 cells assessed as necrotic cells at 1 uM after 48 hrs by Annexin V-FITC/propidium iodide staining based FACS analysis (reference value: 1%). It is filed as functional.
In data set [14] the target is T1, ATP-dependent translocase ABCB1. Put plainly: Inhibition of ABCB1 in human NCI-ADR-RES cells assessed as potentiation of doxorubicin-induced cytotoxicity by measuring doxorubicin resistance ratio at 200 nM after 72 hrs by MTT assay relative to parental OVCAR8 cells (reference value: 46). The class given is cell-based. Particulars: ovcar-8, 72 h, 0.2 µM. Summed up: as §1

The subject of data set [15] is KB-V1. Put plainly: Induction of apoptosis in human KBV1 cells assessed as viable cells at 1 uM after 48 hrs by Annexin V-FITC/propidium iodide staining based FACS analysis (reference value: 86.1%). It is filed as functional. The note with it: KB-V1, 48 h, read-out: Activity.
Data set [16] concerns the target T1, ATP-dependent translocase ABCB1. Nature of the data set: Inhibition of ABCB1 in human KBV1 cells assessed as potentiation of doxorubicin-induced cytotoxicity at 1 uM after 72 hrs by MTT assay. It is filed as cell-based. The note with it: kbv1, 72 h. The procedure, abridged:
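The cells were kept in drug-free medium for 7 days. They were seeded at 5000 cells/well, allowed to attach for 24 h at 37 °C, then exposed to graded doxorubicin with or without 50–500 nM test compound or 1 μM tariquidar for a further 72 h. Viability was read by MTT. Results are means of at least three independent experiments.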

Data set [17] has the same target. Put plainly: Inhibition of ABCB1 in human KBV1 cells assessed as potentiation of doxorubicin-induced cytotoxicity by measuring doxorubicin resistance ratio at 500 nM after 72 hrs by MTT assay relative to parental KB-3-1 cells (reference value: 34). The class given is cell-based. The note with it: kbv1, 72 h, 0.5 µM. Summed up:
as §1

For data set [18] the target is unchanged. Put plainly: Inhibition of ABCB1 in human NCI-ADR-RES cells assessed as potentiation of vincristine-induced cytotoxicity by measuring vincristine resistance ratio at 50 nM after 72 hrs by MTT assay relative to parental OVCAR8 cells (reference value: 435). Particulars: ovcar-8, 72 h, 0.05 µM. It is filed as cell-based. The procedure, abridged:
as §1

For data set [19], the system named is KB-V1. Put plainly: Induction of apoptosis in human KBV1 cells assessed as late apoptotic cells at 1 uM after 48 hrs by Annexin V-FITC/propidium iodide staining based FACS analysis (reference value: 7.6%). It is filed as functional.
In data set [20] the target is T1, ATP-dependent translocase ABCB1. Nature of the data set: Inhibition of ABCB1 in human KBV1 cells assessed as potentiation of colchicine-induced cytotoxicity by measuring colchicine resistance ratio at 200 nM after 72 hrs by MTT assay relative to parental KB-3-1 cells (reference value: 55). It is filed as cell-based. The note with it: kbv1, 72 h, 0.2 µM. Summed up:
as §1

For data set [21] the target is unchanged. Nature of the data set: Inhibition of human ABCB1-mediated efflux transfected in HEK293 cells assessed as accumulation of fluorescent dye by calcein-AM dye based FACS analysis. The class given is cell-based. Summed up:
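The HEK293 cells, transfected with human ABCB1 (parental HEK293 as control), were trypsinized and resuspended in IMDM with 5% FCS. Calcein-AM was added to 3 × 10^5 cells in 4 mL, with or without test compound (single 1 μM or a concentration series) or 3 μM tariquidar. Fluorescence was read immediately by flow cytometry. Results are the mean ± SEM of at least three experiments.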

For data set [22] the target is unchanged. Put plainly: Inhibition of ABCB1 in human NCI-ADR-RES cells assessed as potentiation of colchicine-induced cytotoxicity by measuring colchicine resistance ratio at 200 nM after 72 hrs by MTT assay relative to parental OVCAR8 cells (reference value: 59). The class given is cell-based. Particulars: ovcar-8, 72 h, 0.2 µM. Summed up: as §1

Turning to `COc1ccc2cc1Oc1ccc(cc1)C[C@H]1c3cc(c(OC)cc3CCN1C)Oc1c(OC)c(OC)c(OC)c3c1[C@H](C2)N(C)CC3` [HERNANDEZINE], the Ratio is reported as 169 in data set [1]; 31 in [5]; 3 in data set [7]; 3 in [9]; 547 in data set [10]; 433 in [11]. The Ratio in data set [14] turned out to be 5; in data set [17] it was 1; in data set [18], 505; in data set [20], 13; in [22], 10. Moreover, the Activity with KB-V1 [2] was 4.7%; with KB 3-1 [3] it was 4.4%; in the data set with KB 3-1 [4], 6.6%; in the data set on KB 3-1 [6], 26.4%; in the data set on KB-V1 [13], 1%; in the data set on KB-V1 [19], 6.7%. The “inhibition (INH)” value in data set [8] is on record as “Active”; in [12], “Active”; in data set [16], “Active”; in data set [21] (human, hek293), “Dose-dependent effect”. Moreover, the viability at 1 µM in the data set with KB-V1 [15] was 87.6%. Besides, the pIC50 (commonly −log10 of the IC50, conventionally taken in molar units) in data set [21] is 6.52.
